Laboratory results reported in ChEMBL document CHEMBL5046323, “Discovery of Phospholipase D Inhibitors with Improved Drug-like Properties and Central Nervous System Penetrance” (ACS Med Chem Lett, 2022).
In brackets after ≈: the same amount, converted by molar mass.

Experiments:
[1] = biological target: Phospholipase D1 (Homo sapiens) (UniProt Q13393); test: Inhibition of PLD1 in human Calu-1 cells assessed as reduction in d9-phosphobutanol formation by mass spectrometry-based transphosphatidylation assay
[2] = biological target: Cytochrome P450 2C9 (Homo sapiens, UniProt P11712); test: Inhibition of CYP2C9 (unknown origin); type: ADME
[3] = biological target: Voltage-gated inwardly rectifying potassium channel KCNH2 (Homo sapiens, UniProt Q12809); test: Inhibition of human ERG; type: toxicity
[4] = Drug concentration in sc dosed C57BL/6 mouse liver measured after 60 mins by LC-FTICR-MS analysis; type: ADME, organism-based; details: read-out: Ct
Summary of the method: (§1)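 Mice dosed subcutaneously at 10 mg/kg 15, 30 or 60 min before injection of 1-butanol-d10; tissues (liver, brain) collected 15 min after butanol injection for compound levels.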

[5] = Drug concentration in sc dosed C57BL/6 mouse liver measured after 30 mins by LC-FTICR-MS analysis; type: ADME, organism-based; details: read-out: Ct
Summary of the method: as §1

[6] = Kinetic solubility of compound at pH 6.8; type: physicochemical; details: buffer, read-out: Kinetic_solubility
Summary of the method: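 Kinetic solubility measured at pH 6.8.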

[7] = Drug concentration in sc dosed C57BL/6 mouse brain measured after 30 mins by LC-FTICR-MS analysis; type: ADME, organism-based; details: read-out: Ct
Summary of the method: as §1

[8] = Unbound brain concentration in sc dosed C57BL/6 mouse measured after 15 mins by LC-FTICR-MS analysis; type: ADME, organism-based; details: in vivo, 0.25 h
Summary of the method: as §1

[9] = biological target: Cytochrome P450 3A4 (Homo sapiens, UniProt P08684); test: Inhibition of CYP3A4 (unknown origin); type: ADME
[10] = Plasma protein binding in sc dosed C57BL/6 mouse by LC-MS/MS analysis; type: ADME, organism-based; details: in vivo
[11] = biological target: T1, Cytochrome P450 2B6 (Homo sapiens, UniProt P20813); test: Inhibition of CYP2B6 (unknown origin); type: ADME
T1 sequence (P20813 whole entry): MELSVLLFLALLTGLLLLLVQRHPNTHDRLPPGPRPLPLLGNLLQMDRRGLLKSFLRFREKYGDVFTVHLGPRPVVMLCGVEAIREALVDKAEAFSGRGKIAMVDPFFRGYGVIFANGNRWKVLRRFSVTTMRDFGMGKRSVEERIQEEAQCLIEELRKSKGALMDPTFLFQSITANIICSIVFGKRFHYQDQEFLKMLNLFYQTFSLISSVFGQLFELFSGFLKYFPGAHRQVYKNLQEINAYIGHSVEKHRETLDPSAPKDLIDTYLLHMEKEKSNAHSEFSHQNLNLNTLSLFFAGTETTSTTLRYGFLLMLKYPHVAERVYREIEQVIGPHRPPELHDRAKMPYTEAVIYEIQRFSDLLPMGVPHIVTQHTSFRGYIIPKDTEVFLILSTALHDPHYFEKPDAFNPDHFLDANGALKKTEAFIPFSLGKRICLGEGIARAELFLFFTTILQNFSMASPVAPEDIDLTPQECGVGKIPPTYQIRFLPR

[12] = Unbound brain-to-plasma concentration ratio in rat; type: ADME; details: read-out: K(p,uu,brain)
Summary of the method: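 Kpu,u is the ratio of free compound concentration in brain over free concentration in plasma at steady state, determined by rat infusion.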

[13] = Drug concentration in sc dosed C57BL/6 mouse brain measured after 15 mins by LC-FTICR-MS analysis; type: ADME, organism-based; details: read-out: Ct
Summary of the method: as §1

[14] = Apparent permeability in dog MDCK cells with low MDR1 expression
[15] = biological target: Cytochrome P450 2D6 (Homo sapiens, UniProt P10635); test: Inhibition of CYP2D6 (unknown origin); type: ADME
[16] = Tmax in sc dosed C57BL/6 mouse by LC-MS/MS analysis; type: ADME, organism-based; details: in vivo
[17] = Drug concentration in sc dosed C57BL/6 mouse liver measured after 15 mins by LC-FTICR-MS analysis; type: ADME, organism-based; details: read-out: Ct
Summary of the method: as §1

[18] = Plasma protein binding in rat assessed as unbound fraction; type: ADME, cell-free
[19] = biological target: T2, Phospholipase D1 (Homo sapiens, UniProt Q13393); test: Inhibition of PLD1 (unknown origin) expressed in human HEK cells by immunoprecipitation assay; type: cell-based
T2 sequence (Q13393 whole entry): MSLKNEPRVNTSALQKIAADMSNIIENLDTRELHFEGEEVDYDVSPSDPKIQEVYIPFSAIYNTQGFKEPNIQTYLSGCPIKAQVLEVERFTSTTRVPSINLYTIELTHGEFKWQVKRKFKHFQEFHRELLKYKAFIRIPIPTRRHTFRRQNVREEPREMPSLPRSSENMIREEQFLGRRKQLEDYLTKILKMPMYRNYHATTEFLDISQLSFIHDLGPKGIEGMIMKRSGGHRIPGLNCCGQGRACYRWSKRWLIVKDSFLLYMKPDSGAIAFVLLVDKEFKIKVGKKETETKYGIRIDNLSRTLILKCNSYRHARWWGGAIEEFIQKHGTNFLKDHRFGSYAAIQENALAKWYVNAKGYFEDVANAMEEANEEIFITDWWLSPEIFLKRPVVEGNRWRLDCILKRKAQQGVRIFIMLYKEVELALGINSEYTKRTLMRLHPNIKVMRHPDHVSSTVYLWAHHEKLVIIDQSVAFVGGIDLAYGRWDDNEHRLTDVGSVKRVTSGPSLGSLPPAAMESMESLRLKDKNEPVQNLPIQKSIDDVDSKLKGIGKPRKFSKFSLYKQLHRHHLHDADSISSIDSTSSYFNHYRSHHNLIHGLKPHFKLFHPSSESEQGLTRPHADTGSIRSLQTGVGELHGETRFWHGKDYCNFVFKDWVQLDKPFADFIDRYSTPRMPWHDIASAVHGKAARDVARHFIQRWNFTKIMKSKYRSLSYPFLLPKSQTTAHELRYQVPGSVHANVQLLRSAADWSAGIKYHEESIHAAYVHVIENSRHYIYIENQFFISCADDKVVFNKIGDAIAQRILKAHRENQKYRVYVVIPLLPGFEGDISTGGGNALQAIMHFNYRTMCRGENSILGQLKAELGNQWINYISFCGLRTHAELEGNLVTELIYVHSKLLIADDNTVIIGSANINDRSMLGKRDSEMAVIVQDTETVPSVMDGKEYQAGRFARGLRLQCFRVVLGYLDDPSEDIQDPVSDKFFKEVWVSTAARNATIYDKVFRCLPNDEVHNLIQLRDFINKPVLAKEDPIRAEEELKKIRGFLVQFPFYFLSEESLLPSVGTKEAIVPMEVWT

[20] = Tmax in po dosed rat; type: ADME, organism-based; details: in vivo
Summary of the method: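 Rat oral PK, average of two experiments with n = 3 rats each; formulation HPMC/Tween.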

[21] = Clearance in iv dosed rat administered as cassette dose; type: ADME, organism-based; details: in vivo
Summary of the method: (§2)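 Rat IV clearance from cassette dosing; unbound clearance calculated as CL/fu.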

[22] = Unbound clearance in iv dosed rat administered as cassette dose; type: ADME, organism-based; details: in vivo
Summary of the method: as §2

Sequence of Cytochrome P450 3A4 (P08684 whole entry): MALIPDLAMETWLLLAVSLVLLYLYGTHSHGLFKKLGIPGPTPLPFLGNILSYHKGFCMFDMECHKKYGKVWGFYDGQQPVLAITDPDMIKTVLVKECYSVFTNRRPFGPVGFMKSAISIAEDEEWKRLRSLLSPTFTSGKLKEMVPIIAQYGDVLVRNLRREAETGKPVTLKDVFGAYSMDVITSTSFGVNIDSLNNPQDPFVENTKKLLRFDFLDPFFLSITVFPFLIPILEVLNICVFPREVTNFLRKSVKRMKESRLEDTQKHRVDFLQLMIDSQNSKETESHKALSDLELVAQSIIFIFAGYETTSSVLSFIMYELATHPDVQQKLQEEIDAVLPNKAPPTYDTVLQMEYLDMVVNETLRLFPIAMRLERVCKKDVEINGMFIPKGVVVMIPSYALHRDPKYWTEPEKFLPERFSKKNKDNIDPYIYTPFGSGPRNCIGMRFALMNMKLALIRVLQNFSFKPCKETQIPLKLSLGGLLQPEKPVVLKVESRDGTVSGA
Sequence of Cytochrome P450 2D6 (P10635 whole entry): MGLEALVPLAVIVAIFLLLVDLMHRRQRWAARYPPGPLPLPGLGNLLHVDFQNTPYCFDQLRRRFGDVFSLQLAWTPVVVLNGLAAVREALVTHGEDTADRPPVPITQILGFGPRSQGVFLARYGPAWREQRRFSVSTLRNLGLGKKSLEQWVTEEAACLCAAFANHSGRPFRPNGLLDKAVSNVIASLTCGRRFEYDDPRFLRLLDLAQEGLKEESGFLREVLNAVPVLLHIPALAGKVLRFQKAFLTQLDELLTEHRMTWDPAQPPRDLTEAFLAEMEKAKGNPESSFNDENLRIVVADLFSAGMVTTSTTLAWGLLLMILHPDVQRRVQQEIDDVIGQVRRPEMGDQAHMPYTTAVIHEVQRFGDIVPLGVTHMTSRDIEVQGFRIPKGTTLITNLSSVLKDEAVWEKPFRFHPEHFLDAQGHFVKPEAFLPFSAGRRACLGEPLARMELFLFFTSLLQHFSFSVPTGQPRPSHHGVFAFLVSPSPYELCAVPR
Sequence of Voltage-gated inwardly rectifying potassium channel KCNH2 (Q12809 whole entry): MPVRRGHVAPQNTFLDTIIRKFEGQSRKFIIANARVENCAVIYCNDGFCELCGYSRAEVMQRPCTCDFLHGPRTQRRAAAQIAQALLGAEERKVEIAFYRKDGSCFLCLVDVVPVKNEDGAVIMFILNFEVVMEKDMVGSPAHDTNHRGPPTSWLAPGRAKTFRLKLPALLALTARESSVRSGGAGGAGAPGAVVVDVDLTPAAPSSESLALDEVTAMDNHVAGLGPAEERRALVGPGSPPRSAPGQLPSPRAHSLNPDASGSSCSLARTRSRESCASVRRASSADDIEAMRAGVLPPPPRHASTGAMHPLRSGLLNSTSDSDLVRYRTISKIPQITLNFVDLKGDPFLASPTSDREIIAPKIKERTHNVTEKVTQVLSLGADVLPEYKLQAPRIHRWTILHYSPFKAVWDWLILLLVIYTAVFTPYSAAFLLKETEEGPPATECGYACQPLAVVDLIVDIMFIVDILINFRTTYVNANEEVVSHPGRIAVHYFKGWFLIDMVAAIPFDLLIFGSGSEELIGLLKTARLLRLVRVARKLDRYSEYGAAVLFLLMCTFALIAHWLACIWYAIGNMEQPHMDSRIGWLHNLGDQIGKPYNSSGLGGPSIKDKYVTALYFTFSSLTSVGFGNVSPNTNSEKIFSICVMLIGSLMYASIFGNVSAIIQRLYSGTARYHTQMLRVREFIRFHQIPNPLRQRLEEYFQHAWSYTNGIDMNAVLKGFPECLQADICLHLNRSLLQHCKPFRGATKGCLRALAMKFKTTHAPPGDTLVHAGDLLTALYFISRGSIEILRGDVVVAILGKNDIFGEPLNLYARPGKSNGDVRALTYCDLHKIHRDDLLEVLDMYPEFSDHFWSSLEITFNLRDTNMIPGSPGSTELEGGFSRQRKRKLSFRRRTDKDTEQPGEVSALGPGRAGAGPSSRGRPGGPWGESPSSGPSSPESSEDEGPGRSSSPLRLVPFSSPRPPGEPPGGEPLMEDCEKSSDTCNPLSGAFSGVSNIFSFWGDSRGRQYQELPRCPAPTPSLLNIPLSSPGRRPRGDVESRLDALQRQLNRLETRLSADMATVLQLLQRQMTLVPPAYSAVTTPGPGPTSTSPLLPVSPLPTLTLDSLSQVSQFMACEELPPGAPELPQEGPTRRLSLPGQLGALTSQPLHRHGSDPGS
Sequence of Cytochrome P450 2C9 (P11712 whole entry): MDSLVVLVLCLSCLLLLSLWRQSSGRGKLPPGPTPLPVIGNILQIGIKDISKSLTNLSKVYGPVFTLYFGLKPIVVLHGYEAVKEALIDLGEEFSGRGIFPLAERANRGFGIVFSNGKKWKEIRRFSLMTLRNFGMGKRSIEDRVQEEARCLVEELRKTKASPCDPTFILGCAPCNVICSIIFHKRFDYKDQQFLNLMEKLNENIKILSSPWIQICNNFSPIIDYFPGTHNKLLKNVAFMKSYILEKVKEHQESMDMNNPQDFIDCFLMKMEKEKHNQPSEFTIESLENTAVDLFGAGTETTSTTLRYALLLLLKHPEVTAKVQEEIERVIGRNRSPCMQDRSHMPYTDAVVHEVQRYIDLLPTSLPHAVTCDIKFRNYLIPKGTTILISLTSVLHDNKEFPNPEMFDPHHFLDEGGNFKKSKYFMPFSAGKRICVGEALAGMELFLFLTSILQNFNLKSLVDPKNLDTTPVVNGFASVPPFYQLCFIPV

C[C@@H]1CN(C(=O)[C@H](C)N2CCC(n3c(=O)[nH]c4ccccc43)CC2)C[C@@H](C)N1
IC50 [1]: 6 nM
IC50 [2]: > 10 µM
IC50 [3]: > 30 µM
concentration at 1 h [4]: 7380 ng/g
concentration at 0.5 h [5]: 7160 ng/g
solubility kinetic [6]: 72.6 µg/mL (≈ 188 µM)
concentration at 0.5 h [7]: 109 ng/g
Drug uptake(free) [8]: 38.1 nM
IC50 [9]: > 10 µM
PPB [10]: 17.2%
IC50 [11]: > 10 µM
Kp uu [12]: 0.8
concentration at 0.25 h [13]: 83.8 ng/g
Papp [14]: 5.1 ×10⁻⁶ cm/s
IC50 [15]: > 10 µM
Tmax [16]: 26.4 min
concentration at 0.25 h [17]: 4550 ng/g
Fu [18]: 10.8%
IC50 [19]: 44 nM
Tmax [20]: 3 h
clearance [21]: 28 mL/min/kg
CL free [22]: 84 mL/min/kg
